For test [1], the system named is CCRF-CEM. Put plainly: Growth inhibition of human CCRF-CEM cells after 48 hrs by cell culture assay. Type of test: functional. The following applies: read-out: ID50 (the source's name). The procedure, abridged:
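CCRF-CEM human lymphoblastic leukemia cells, which lack cystathionase and need exogenous L-cysteine, grown in culture with test lactone; growth inhibition expressed as ID50 (M).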

The next test concerns CCRF-SLT. Put plainly: Growth inhibition of human CCRF-SLT cells in presence of cystathionine. The class given is functional, cell-based. A digest of the protocol: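 Cystathionase-containing CCRF-SLT cell line, able to grow on cystathionine, cultured with test lactone in medium supplemented with cystathionine and, in parallel, without it; growth inhibition compared between the two media.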

The subject of test [2] is CCRF-CEM. Put plainly: Growth inhibition of human CCRF-CEM cells after 48 hrs by cell culture assay in presence of 1 x 10^-4 M L-cysteine. The note with it: read-out: ID50 (the source's name). Type of test: functional.

Calls of active or inactive are those of the source. The calls are words filed in the database; no cut-off is given here.

Consider `C=C1C(=O)OC(C)(C)C1C` (stereo not drawn), for which, in the test with CCRF-CEM [1], the IC50 is 21 µM. Besides, the “growth inhibition (GI)” value in the test on CCRF-SLT was “Active”. As to `C=C1C(=O)OC[C@H]2[C@H]3CC[C@@H](C3)[C@@H]12`, in the test with CCRF-CEM [1], the IC50 was 7 µM. As for `C=C1C(=O)OC[C@@]2(CC)CC[C@H]3C(=C)C(=O)O[C@@H]3[C@@H]12`, the IC50 in the test on CCRF-CEM [2] turned out to be 0.034 µM. Same read-out and setting: next, `C=C[C@]12CC[C@H]3C(=C)C(=O)O[C@@H]3[C@H]1C(=C)C(=O)OC2`: 0.034 µM. As to `C=C(C(=O)OC)[C@H]1CCC[C@H]2C(=C)C(=O)O[C@H]12` (relative stereo), the IC50 with CCRF-CEM [1] was 2.1 µM.

As for `C=C1C(=O)O[C@H]2CCC[C@@H]1C2` (relative stereo), the IC50 with CCRF-CEM [1] amounted to 16 µM. Further, the “growth inhibition (GI)” value with CCRF-SLT was “Active”. The matching figures for `C=C1C(=O)O[C@@H]2CCC[C@@H](O)[C@H]12` (relative stereo): 15 µM and “Active”. In the case of `C=C1C(=O)O[C@@H]2CC[C@@H](O)[C@H]12` (relative stereo), in the test on CCRF-CEM [1], the IC50 was determined as 2.7 µM.

With `C=C[C@]12CCCC[C@H]1C(=C)C(=O)OC2` (relative stereo), the IC50 in the test with CCRF-CEM [1] was determined as 0.68 µM. As to `C=C[C@@]12COC(=O)C(=C)[C@@H]1[C@H]1OC(=O)C(=C)[C@@H]1[C@@H](O)C2` [VERNOLEPIN], the IC50 in the test on CCRF-CEM [2] is 0.43 µM.

Source of the values: ChEMBL document CHEMBL3244055, “Synthesis of mono- and bifunctional alpha-methylene lactone systems as potential tumor inhibitors” (1977).
